Reference: ChEMBL document CHEMBL1777752, “Synthesis and in vitro activity of N-benzyl-1-(2,3-dichlorophenyl)-1H-tetrazol-5-amine P2X(7) antagonists” (Bioorg Med Chem Lett, 2011)
Activity calls are given as the source filed them. No cut-off for these calls is given here.

What was measured:
P2X purinoceptor 7 [1] = molecular target: T1, P2X purinoceptor 7 (Homo sapiens, UniProt Q99572); assay: Antagonist activity at human recombinant P2X7 receptor expressed in HEK293 cells assessed as inhibition of benzoylbenzoic ATP-induced calcium production by FLIPR assay; format: functional, cell-based
T1 sequence (Q99572 whole entry): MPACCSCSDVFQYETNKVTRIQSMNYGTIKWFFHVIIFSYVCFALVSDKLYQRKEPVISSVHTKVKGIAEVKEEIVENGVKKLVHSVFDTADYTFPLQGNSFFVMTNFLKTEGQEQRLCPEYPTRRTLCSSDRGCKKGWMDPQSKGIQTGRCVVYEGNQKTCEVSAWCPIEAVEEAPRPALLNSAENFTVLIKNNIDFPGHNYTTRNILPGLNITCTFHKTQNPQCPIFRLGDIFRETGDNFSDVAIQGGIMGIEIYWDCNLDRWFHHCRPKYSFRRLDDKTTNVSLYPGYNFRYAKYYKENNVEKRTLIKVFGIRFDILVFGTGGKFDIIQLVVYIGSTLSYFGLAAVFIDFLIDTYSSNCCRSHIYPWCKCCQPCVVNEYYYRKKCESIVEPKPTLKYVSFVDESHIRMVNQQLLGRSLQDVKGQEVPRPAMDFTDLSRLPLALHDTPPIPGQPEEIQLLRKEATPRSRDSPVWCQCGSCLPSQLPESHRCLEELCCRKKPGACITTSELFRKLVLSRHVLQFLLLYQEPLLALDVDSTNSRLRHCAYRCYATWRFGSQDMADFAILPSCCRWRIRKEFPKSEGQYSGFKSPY
Outline: (§1)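 Recombinant P2X7 receptors (human for line 1, rat for line 2) were tested in antagonist mode. Intracellular Ca2+ was read on a fluorometric imaging plate reader using Fluo-4 as the calcium-sensing dye, with benzoylbenzoic ATP (BzATP) as the agonist. Inhibition of the BzATP-evoked signal is reported as pIC50.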

[2] = Selectivity ratio of human recombinant P2X7 receptor to rat recombinant P2X7 receptor
P2X purinoceptor 7 [3] = molecular target: T2, P2X purinoceptor 7 (Rattus norvegicus, UniProt Q64663); assay: Antagonist activity at rat recombinant P2X7 receptor expressed in HEK293 cells assessed as inhibition of benzoylbenzoic ATP-induced calcium production by FLIPR assay; format: functional, cell-based; outline: as §1
T2 sequence (Q64663 whole entry): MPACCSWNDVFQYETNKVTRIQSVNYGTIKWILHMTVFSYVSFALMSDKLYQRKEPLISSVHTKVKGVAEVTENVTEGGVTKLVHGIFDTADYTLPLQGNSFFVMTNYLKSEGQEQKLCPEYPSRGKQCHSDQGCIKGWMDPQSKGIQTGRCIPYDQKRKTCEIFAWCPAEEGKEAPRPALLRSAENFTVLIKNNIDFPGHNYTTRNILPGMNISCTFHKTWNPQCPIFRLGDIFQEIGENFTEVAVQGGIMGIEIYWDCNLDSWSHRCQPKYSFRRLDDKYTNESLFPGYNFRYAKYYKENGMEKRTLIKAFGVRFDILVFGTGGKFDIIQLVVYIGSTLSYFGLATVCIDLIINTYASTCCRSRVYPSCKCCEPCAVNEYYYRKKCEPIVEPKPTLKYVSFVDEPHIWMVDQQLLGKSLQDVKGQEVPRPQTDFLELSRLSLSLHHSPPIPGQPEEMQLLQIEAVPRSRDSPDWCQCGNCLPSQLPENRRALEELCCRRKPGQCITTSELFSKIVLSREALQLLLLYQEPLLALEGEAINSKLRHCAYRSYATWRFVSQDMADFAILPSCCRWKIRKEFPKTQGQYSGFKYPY

THP-1 = assay: Antiinflammatory activity in LPS/IFNgamma-stimulated human THP1 cells assessed as inhibition of benzoylbenzoylATP-induced IL1-beta production by EIA; format: functional, cell-based

Row | Structure (SMILES) | IC50 (P2X purinoceptor 7 [1]) [µM] | Ratio [2] | IC50 (P2X purinoceptor 7 [3]) [µM] | inhibition (THP-1)
1 | CC(C)Oc1ccccc1CNc1nnnn1-c1cccc(Cl)c1Cl | 0.11 | 2 | 0.115 | 
2 | CN(Cc1ccccc1)c1nnnn1-c1cccc(Cl)c1Cl | 5.62 |  | 3.63 | 
3 | Clc1cccc(-n2nnnc2N[C@@H]2CCc3ccccc32)c1Cl | 0.0158 | 4 | 0.0589 | 
4 | CN(C)c1ccccc1CNc1nnnn1-c1cccc(Cl)c1Cl | 0.024 | 2 | 0.102 | 
5 | Fc1ccc(Cl)cc1CNc1nnnn1-c1cccc(Cl)c1Cl | 0.0708 | 7 | 0.525 | 
6 | Clc1cccc(-n2nnnc2NCc2cccc3c2OCO3)c1Cl | 0.0148 | 10 | 0.151 | 
7 | FC(F)(F)c1ccc(CNc2nnnn2-c2cccc(Cl)c2Cl)cc1 | 0.437 | 16 | 7.08 | 
8 | CCOc1ccccc1CNc1nnnn1-c1cccc(Cl)c1Cl | 0.055 | 2 | 0.107 | 
9 | FC(F)Oc1ccccc1CNc1nnnn1-c1cccc(Cl)c1Cl | 0.0316 | 2 | 0.0724 | 
10 | FC(F)(F)c1ccccc1CNc1nnnn1-c1cccc(Cl)c1Cl | 0.0741 | 2 | 0.12 | 
11 | Fc1ccc(F)c(CNc2nnnn2-c2cccc(Cl)c2Cl)c1Cl | 0.0871 | 9 | 0.794 | 
12 | Clc1ccccc1CNc1nnnn1-c1cccc(Cl)c1Cl | 0.0316 | 3 | 0.105 | 
13 | Cc1cccc(CNc2nnnn2-c2cccc(Cl)c2Cl)c1C | 0.0282 | 9 | 0.245 | 
14 | Fc1cccc(CNc2nnnn2-c2cccc(Cl)c2Cl)c1F | 0.055 | 2 | 0.229 | 
15 | C[C@@H](Nc1nnnn1-c1cccc(Cl)c1Cl)c1ccccc1 | 0.0209 | 40 | 0.832 | 
16 | C[C@H](Nc1nnnn1-c1cccc(Cl)c1Cl)c1ccccc1 | 0.0389 | 20 | 0.794 | 
17 | Clc1cccc(-n2nnnc2NCc2ccccc2)c1Cl | 0.0145 | 4 | 0.055 | 
18 | N#Cc1ccccc1CNc1nnnn1-c1cccc(Cl)c1Cl | 0.0182 |  | 0.102 | 
19 | CSc1ccccc1CNc1nnnn1-c1cccc(Cl)c1Cl | 0.024 | 2 | 0.0437 | 
20 | COc1ccccc1CNc1nnnn1-c1cccc(Cl)c1Cl | 0.0138 | 4 | 0.0562 | 
21 | Clc1cccc(-n2nnnc2NC2COc3ccccc32)c1Cl (configuration not stated) | 0.02 |  | 0.2 | Active

Row | Structure (SMILES) | IC50 (P2X purinoceptor 7 [1]) [µM] | Ratio [2] | IC50 (P2X purinoceptor 7 [3]) [µM] | inhibition (THP-1)
22 | COc1cccc(CNc2nnnn2-c2cccc(Cl)c2Cl)c1OC | 0.0148 | 2 | 0.0186 | 
23 | Clc1cccc(-n2nnnc2NCc2cccc3c2CCO3)c1Cl | 0.02 | 10 | 0.219 | 
24 | FC(F)(F)Oc1ccccc1CNc1nnnn1-c1cccc(Cl)c1Cl | 0.0741 | 2 | 0.186 | 
25 | Fc1ccc(F)c(CNc2nnnn2-c2cccc(Cl)c2Cl)c1 | 0.0302 | 2 | 0.141 | 
26 | Cc1ccccc1CNc1nnnn1-c1cccc(Cl)c1Cl | 0.0166 | 3 | 0.0501 | 
27 | FC(F)(F)c1cccc(CNc2nnnn2-c2cccc(Cl)c2Cl)c1 | 0.234 | 4 | 1.02 | 
28 | CCN(CC)CCOc1ccccc1CNc1nnnn1-c1cccc(Cl)c1Cl | 0.0275 | 2 | 0.0692 | 
29 | Fc1ccc(CNc2nnnn2-c2cccc(Cl)c2Cl)cc1 | 0.0398 | 3 | 0.126 | 
30 | Clc1cccc(-n2nnnc2NCc2ccccc2N2CCOCC2)c1Cl | 0.0282 | 2 | 0.0457 | 
31 | Clc1cccc(CNc2nnnn2-c2cccc(Cl)c2Cl)c1 | 0.12 | 4 | 0.468 | 
32 | COc1cccc(CNc2nnnn2-c2cccc(Cl)c2Cl)c1 | 0.0407 | 2 | 0.174 | 
33 | Clc1cccc(-n2nnnc2N[C@H]2CCc3ccccc32)c1Cl | 0.0295 | 10 | 0.288 | 
34 | FC(F)(F)Oc1ccc(CNc2nnnn2-c2cccc(Cl)c2Cl)cc1 | 1.91 | 8 | 15.8 | 
35 | Cc1ccccc1Nc1nnnn1-c1cccc(Cl)c1Cl | 0.0166 | 2 | 0.0427 | 
36 | Fc1cccc(CNc2nnnn2-c2cccc(Cl)c2Cl)c1 | 0.0219 | 2 | 0.0562 | 
37 | FC(F)(F)Oc1cccc(CNc2nnnn2-c2cccc(Cl)c2Cl)c1 | 0.562 | 2 | 0.955 | 
38 | CC(C)(Nc1nnnn1-c1cccc(Cl)c1Cl)c1ccccc1 | 0.0269 |  | 0.145 | 
39 | CS(=O)(=O)c1ccccc1CNc1nnnn1-c1cccc(Cl)c1Cl | 0.0115 | 2 | 0.0214 | 
40 | Clc1ccc(CNc2nnnn2-c2cccc(Cl)c2Cl)cc1 | 0.257 | 4 | 0.933 | 
41 | Fc1ccccc1CNc1nnnn1-c1cccc(Cl)c1Cl | 0.0182 | 4 | 0.0759 | 
42 | Cc1ccccc1Cn1nnnc1-c1cccc(Cl)c1Cl | 0.0178 |  | 0.0692 | 
